Source: PubChem BioAssay (several laboratories)
PABP polyA inh – PABP poly(A) RNA binding inhibitors, primary screen, biochemical, fluorescence polarization, uHTS; Polyadenylate-binding protein 1 (Homo sapiens), P11940; inhibition, % at 35 µM; actives 1% (n = 290,000); AID 2014, 2009;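 note: calls also rest on retests at 20 µM and on dose response follow-up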
HCV core dimer – inhibitors of HCV core protein dimerization, primary screen, biochemical, TR-FRET, high-throughput | TR-FRET GST/Flag-core106 dimerization, 1536-well | inhibition, % at 5 µM | actives 0.33% (n = 300,000);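 active = inhibition above the mean of all tested compounds plus 3 SD, set per screening campaign, cut at about 45% in these data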
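Assay system – GST-tagged and Flag-tagged HCV core protein residues 1-106 · Quantity – core106 proteins, GST 13.5 nM and Flag 17 nM · Benchmarks – unlabelled core106 and no-GST-core106 wells · Read-out basis – percent inhibition of core106 dimerization signal · Detection – time-resolved FRET, ex 340 nm, em 617 and 671 nm · Schedule – 4 h at 22.5 °C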
PABP1 MLLE inh – inhibitors of PABP1 MLLE–PAM2 peptide binding, primary screen, biochemical, fluorescence polarization, FITC-PAM2, GST-MLLE; inhibition, % at 20 µM; actives 0.36% (n = 360,000); AID 588489, 2011; in the data active = inhibition above about 35%, passing the limit was not always enough;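 note: plate controls were DMSO wells with GST-MLLE for no effect and wells lacking GST-MLLE protein for full effect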
DNA FID counter – compounds displacing fluorescent DNA intercalator, primary screen, artefact control for HCV NS3 helicase inhibitor project, biochemical, FID fluorescence. AID 1845, 2009. inhibition, % at 7.9 µM. DNA fluorescent intercalator displacement. actives 0.17% (n = 290,000); in the data active = inhibition above about 37%;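 note: 0% = vehicle and 100% = reference compound; higher means more ethidium bromide displaced from hairpin DNA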
NS3 helicase inh – inhibitors of HCV NS3 helicase, primary screen, biochemical, Cy5 molecular beacon fluorescence. Hepatitis C virus NS3 helicase. NS3 helicase DNA unwinding. inhibition, % at 10.9 µM. actives 0.56% (n = 290,000);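 active = inhibition above the mean of all tested compounds plus 3 SD, set per campaign, cut at about 35% in these data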;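 note: 0% = DMSO wells and 100% = thioflavine S control wells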
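test system = hepatitis C virus NS3 helicase domain fragment enzyme | reagent = annealed dual-labelled DNA beacon duplex, ATP-started | times = 1 h at 25 °C | detection = Cy5 fluorescence, 0 and 60 min reads | read-out basis = percent inhibition from t60/t0 fluorescence ratio | control set = DMSO and thioflavine S | replication = one well per compound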
eIF4H inh – human eIF4H binding inhibitors, primary screen, translation initiation inhibitor project, biochemical, uHTS, fluorescence polarization. eIF4H fluorescence polarization binding assay. actives 0.94% (n = 290,000). inhibition, % at 35 µM. AID 2012, 2009;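 note: calls also rest on retests at 20 µM and on dose response follow-up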
* marks the source's active call; other numbers are inactive results; i = inactive; ? = inconclusive; nt = not tested or not shown; + = active, no number. A selection: hits, their analogues and other compounds. The true share with any hit is near 2%. Unless noted, the rule behind the calls is not given here.

SMILES	PABP polyA inh	HCV core dimer	PABP1 MLLE inh	DNA FID counter	NS3 helicase inh	eIF4H inh
CCOc1ccc2[nH]c(=O)c(CN(Cc3ccco3)Cc3nnnn3Cc3ccccc3)cc2c1	5.2	-0.2	15.9	-12.7	-1.7	1.9
Cc1cc(C)n(-c2ccc(C(=O)N3CCN(S(=O)(=O)c4ccc(Br)cc4Cl)CC3)cc2)n1	nt	nt	5.1	nt	nt	nt
CCCCNC(=O)/C(=C\c1ccc([N+](=O)[O-])o1)NC(=O)c1ccccc1	?	-2.5	-22.7	-27.2	22.2	?
Oc1ccc(CN2CCCCC2)c2cccnc12	-10.7	-1.0	15.6	-1.0	5.0	85.2*
CN1CCN(CC(=O)Nc2sc3c(c2C(=O)Nc2ccccc2)CCCC3)CC1	59.9*	-17.7	-105.7	11.9	-21.2	3.8
Cc1ccc2c(c1)N(C(=O)CCC(=O)NCc1cccnc1)CC(C)O2 (stereo unspecified)	-8.6	-10.6	5.2	-16.5	5.7	-13.9
CCN(C(=O)C(C)N1C(=O)/C(=C/c2ccco2)SC1=S)C1CCS(=O)(=O)C1 (stereo unspecified)	32.5*	9.2	7.1	-12.5	22.0	54.2*
CCCCN1C[C@H](Cc2ccccc2)[C@@H](CC(=O)NC)C1=O	nt	nt	11.2	nt	nt	nt
COc1ccc(C2(c3ccc(OC)cc3)NC(=O)NC2=O)cc1	2.3	1.6	2.5	-5.1	-1.8	-2.8
Cc1oc(C(=O)O)cc1COc1cccc2cccnc12	16.2	-0.1	1.7	-7.3	1.2	92.1*
COc1ccc(CN2C(=O)Cc3c2nc(N)c2c(N)nc(N4CCCCC4)c(C#N)c32)cc1	-10.5	56.5*	nt	-11.0	29.3	?
O=C(c1ccc(Cl)cc1)c1oc2ccccc2c1CS(=O)c1ccc(Cl)cc1 (stereo unspecified)	2.9	6.0	26.0	-0.4	-2.8	-6.8
O=C(NNC(=O)c1cc([N+](=O)[O-])ccc1Cl)c1cccnc1	-6.0	nt	0.8	-6.7	8.7	-11.6
Cc1ccc(S(=O)(=O)N2CCC(C(=O)N3CCCCCCC3)CC2)cc1C	nt	nt	14.7	nt	nt	nt
O=C(c1nc2ccccn2c1CN1CCCC(O)C1)N1CCN(C2CCCCC2)CC1 (stereo unspecified)	27.6	-2.6	42.2*	-1.8	1.5	22.4
CCOCCCN(C)C1CCN(C(=O)c2oc3ccccc3c2NC(=O)Cc2ccc(F)cc2)CC1	-10.2	-3.7	2.8	16.1	-21.9	-17.0
CC(Cc1c[nH]c2ccccc12)C(=O)O (stereo unspecified)	48.0*	-26.1	-2.5	-1.6	8.1	108.4
O=C(COC(=O)C1(c2ccccc2F)CCCC1)N1CCNC1=O	nt	nt	-14.5	nt	nt	nt
CC(=O)Nc1ccc(NC(=O)CCCc2ccccc2)cc1	-8.9	7.0	5.3	-7.9	2.0	-7.9
COC(=O)CCC(C(=O)CN1C(=O)c2ccccc2C1=O)N1C(=O)c2ccccc2C1=O (stereo unspecified)	nt	nt	-1.1	nt	nt	nt
Cc1cccc(S(=O)(=O)NC(=O)C2(C)CCN2C(=O)c2ccccc2)c1 (stereo unspecified)	nt	nt	2.8	nt	nt	nt
COc1ccccc1NC(=O)CN1C(=O)C2(OCCCO2)c2ccccc21	7.3	1.2	-10.3	-6.4	5.1	-5.9
Nc1nc(-c2cccc(F)c2)cs1	-7.7	-7.4	39.3*	-2.7	-7.5	-14.2
Cc1cccc(NC(=S)Nc2ccccn2)c1	6.7	-8.1	22.9	-3.7	-3.5	6.7
Cc1ncc([N+](=O)[O-])n1CCO	76.8	6.5	6.8	-1.5	6.9	5.6*
SMILES	PABP polyA inh	HCV core dimer	PABP1 MLLE inh	DNA FID counter	NS3 helicase inh	eIF4H inh
CN1C[C@@H]2[C@@H]3C(=O)N(Cc4ccccc4)C(=O)[C@@H]3[C@](Cc3ccccc3)(C1=O)N2C(=O)c1ccc(C(F)(F)F)cc1	nt	nt	3.6	nt	nt	nt
O=C(CCCN1C(=O)S/C(=C/C=C/c2ccccc2)C1=O)Nc1ccc(C(=O)O)cc1	9.8	14.3	1.5	-37.9	1.0	-8.1
CCc1nc2c(OCC3CCCCC3)cccn2c1N(C)C(=O)c1ccccc1F	nt	nt	-2.2	nt	nt	nt
O=C(N/N=C/c1ccco1)c1cccc(NC(=O)c2cccc(Cl)c2)c1	0.5	2.3	-11.8	-24.9	-0.5	-11.7
CC[C@]12c3[nH]c4ccccc4c3CCN1C(=O)C(CC(=O)NCCCn1ccnc1)C[C@@H]2C(=O)N1CCN(C(=O)c2ccco2)CC1 (stereo partly specified)	nt	nt	-4.7	nt	nt	nt
Cc1ccc2c(c1)C(=O)N1c3cc(C)c(C)cc3NC(=O)C1C(=O)N2 (stereo unspecified)	nt	nt	15.6	nt	nt	nt
COc1ccc(S(=O)(=O)N2CCCOC2CNC(=O)C(=O)NCc2ccncc2)cc1 (stereo unspecified)	-4.6	1.7	-6.5	-7.4	-1.3	2.0
CC(Cc1ccccc1)C(=O)N[C@@H](CO)Cc1ccccc1 (stereo partly specified)	71.3*	5.5	-2.1	-2.6	0.7	+
Cc1c(O)nc(SCC(=O)Nc2ccc3c4c(cccc24)CC3)n(-c2ccc(F)cc2)c1=O	-1.0	-0.7	40.0*	-44.5	16.2	39.2
CC1C2(C)OCC(C#N)(C(=N)O2)C1(C#N)C#N (stereo unspecified)	36.1*	-3.0	nt	-2.1	-2.0	62.7*
Cc1cc(C)c2c(N)c(C(=O)Nc3ccc(C)c(C)c3)sc2n1	4.7	8.4	26.6	-13.0	-4.9	-0.1
Cc1c(NC(=O)CSc2nnc(-c3ccccc3F)o2)c(=O)n(-c2ccccc2)n1C	nt	nt	-2.7	nt	nt	nt
Cc1ccccc1C1C(C#N)=C2N=C(N)c3c(sc4c3CCCCC4)N2C2=C1C(=O)CCC2 (stereo unspecified)	54.5*	31.8	21.7	-19.2	12.4	78.3*
COC(=O)/C=c1/s/c(=C(/C#N)C(=O)NCc2ccccc2)n(-c2ccccc2)c1=O	82.5*	0.0	-39.7	-12.3	3.1	110.9*
COc1ccc(-c2ccc(-c3noc(-c4cccs4)n3)c(OC)n2)cc1	50.0*	16.1	-47.1	-0.3	-2.9	29.2*
Cc1ccc(-c2ccnc3nc(-n4cccc4)nn23)o1	+	4.3	1.9	-3.8	7.8	55.7*
Cc1cc[n+](-c2[nH]c(=O)sc2/C=N/N=C(\[O-])c2ccccc2)cc1	35.4*	-1.0	39.5*	-4.0	7.5	72.8
CCOC(=O)C(CC)Sc1nc2c(c(=O)[nH]c(=O)n2C)n1CCc1ccccc1 (stereo unspecified)	-10.1	2.6	39.9*	-13.0	-2.3	1.3
CC(=O)Nc1ccc(SC[C@H](Cc2ccccc2)N2CC[C@@H](O)CCC2=O)cc1	nt	nt	40.6*	nt	nt	nt
CCCNC(=O)C1(C)CCN(Cc2cc(C(F)(F)F)ccc2Cl)C1 (stereo unspecified)	nt	nt	6.4	nt	nt	nt
O=C1N[C@@H](Cc2ccccc2)C(=O)N2[C@H]1C[C@]1([C@]34C[C@H]5C(=O)N[C@@H](Cc6ccccc6)C(=O)N5[C@H]3N(S(=O)(=O)c3ccccc3)c3ccccc34)c3ccccc3N(S(=O)(=O)c3ccccc3)[C@H]21	nt	60.1*	-13.5	nt	nt	nt
Nc1ccc2[nH]ncc2c1	8.4*	-2.6	3.9	1.9	-6.7	56.6*
